Source: PubChem
Most compounds without a hit are left out; they make up all but 1.2% or so of the library.
ASAP1 GAP inh = blocks human ASAP1-stimulated Arf1 GTP hydrolysis; GDP FP detection; inhibition, % at 16.5 µM; hit rate 0.19% among 360,000; in the data active means inhibition above about 25%
core dimer inh = blocks dimerization of HCV core protein | AID 1899 | hit rate 0.33% among 300,000 | inhibition, % at 5 µM | TR-FRET GST/Flag-core106 dimerization, 1536-well;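 active means inhibition above the mean of all tested compounds plus 3 SD, set per screening campaign, cut at about 45% in these data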
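Assay system: GST-tagged and Flag-tagged HCV core protein residues 1-106 / Times: compound-protein-antibody incubation 4 h at 22.5 °C / Signal: time-resolved FRET, ex 340 nm, em 617 and 671 nm / Evaluation: % inhibition based on acceptor/donor emission ratio / Benchmarks: wells lacking GST-core106 and wells with excess unlabelled core106 / Repeats: singlicate, one well per compound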
NPR2 activator = GC-B (human) receptor activation. activation, % at 10 µM. P20594. HEK293-GC-B cells, CNP EC30, cGMP TR-FRET; 0% at EC30 CNP, 100% saturating CNP. hit rate 0.11% among 370,000;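 active means activation at 10 µM reaching about 35% in either raw or pattern-adjusted values, limit read from the data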
Target sequence (P20594 whole entry, looked up): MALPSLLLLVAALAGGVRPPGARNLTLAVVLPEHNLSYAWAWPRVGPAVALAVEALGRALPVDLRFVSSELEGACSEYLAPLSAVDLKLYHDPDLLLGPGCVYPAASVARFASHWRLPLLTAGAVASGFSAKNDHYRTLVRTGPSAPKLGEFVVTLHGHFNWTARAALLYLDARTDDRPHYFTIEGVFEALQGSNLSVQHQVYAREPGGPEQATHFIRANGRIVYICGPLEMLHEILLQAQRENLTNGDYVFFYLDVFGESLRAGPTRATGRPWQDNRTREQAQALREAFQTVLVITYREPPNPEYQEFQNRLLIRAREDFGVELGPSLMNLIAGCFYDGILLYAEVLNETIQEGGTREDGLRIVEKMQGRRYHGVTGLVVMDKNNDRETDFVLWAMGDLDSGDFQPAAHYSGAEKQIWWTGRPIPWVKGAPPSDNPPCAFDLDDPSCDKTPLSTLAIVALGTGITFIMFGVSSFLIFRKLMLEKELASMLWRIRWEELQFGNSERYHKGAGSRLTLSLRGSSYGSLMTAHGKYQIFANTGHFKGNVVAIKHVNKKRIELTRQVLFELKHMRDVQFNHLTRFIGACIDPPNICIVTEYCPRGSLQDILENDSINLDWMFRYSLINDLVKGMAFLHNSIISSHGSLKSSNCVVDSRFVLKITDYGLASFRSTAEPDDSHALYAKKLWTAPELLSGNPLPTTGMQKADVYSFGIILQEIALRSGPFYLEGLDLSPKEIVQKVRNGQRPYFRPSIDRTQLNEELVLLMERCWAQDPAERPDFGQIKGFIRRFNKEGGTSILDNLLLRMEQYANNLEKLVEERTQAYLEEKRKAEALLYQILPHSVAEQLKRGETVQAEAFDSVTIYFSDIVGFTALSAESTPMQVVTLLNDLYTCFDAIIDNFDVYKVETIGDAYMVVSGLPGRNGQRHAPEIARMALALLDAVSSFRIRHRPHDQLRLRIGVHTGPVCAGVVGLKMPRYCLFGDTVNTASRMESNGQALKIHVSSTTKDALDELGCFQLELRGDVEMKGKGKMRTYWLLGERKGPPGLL
NPR1 activator = GC-A (human) enzyme activation; P16066; HEK293 GC-A cells, cGMP TR-FRET, EC30 ANP; 0% at EC30 ANP, 100% saturating ANP; activation, % at 10 µM; hit rate 0.14% among 370,000; AID 1671463; in the data active means activation above about 40%
ARFGAP1 inh = inhibitors of rat ARFGAP1. Q62848. Arfgap1-stimulated ARF1 GTP hydrolysis, GDP FP detection. inhibition, % at 16.5 µM. hit rate 0.26% among 360,000. AID 651572;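 active means inhibition above a per-plate limit, mean inhibition of low control wells plus 3 SD, cut at about 25% in these data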
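Material: rat Arfgap1 GAP domain (His6, aa 1-136), purified enzyme. Also added: human ARF1(Δ1-17)-GTP substrate. Compound dosing: 16.5 µM single point, 1.26% DMSO. Timing: enzyme reaction 120 min at 25 °C after 20 min preincubation. Signal: GDP detection by fluorescence polarization. Read-out basis: percent inhibition of GAP-stimulated GDP formation, scaled between DMSO and no-Arfgap1 medians.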
CTSL1 counter = counter-screen for PFM18AAP inhibitors: inhibitors of F. hepatica cathepsin L1 | recombinant F. hepatica cathepsin L1, Z-Leu-Arg-MCA fluorescence | inhibition, % at 5.96 µM | hit rate 0.49% among 300,000 | AID 1906;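 active means inhibition above the mean of all tested compounds plus 3 SD, set per screening campaign, cut at about 17% in these data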
ARFGAP1 confirm = confirmation of rat ARFGAP1 inhibitors. inhibition, % at 16.5 µM. shares compounds with ARFGAP1 inh. AID 651608. hit rate 30% among 890. ARFGAP1-stimulated ARF1 GTP hydrolysis, GDP tracer FP;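 active means average inhibition over triplicates above the hit cutoff set in the earlier primary screen, cut at about 25% in these data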
A number is an active result; 0 = inactive; - = no result shown.

SMILES	ASAP1 GAP inh	core dimer inh	NPR2 activator	NPR1 activator	ARFGAP1 inh	CTSL1 counter	ARFGAP1 confirm
Cc1ccc(NC(=O)c2ccc(-c3nn(C)c(=O)c4ccccc34)cc2)cc1	0	0	0	0	0	0	-
FC(F)Oc1ccc(NC(=S)NC23CC4CC(CC(C4)C2)C3)cc1	0	0	0	0	25	0	0
Cc1cc2cc(C)c3nnc(SCC(=O)N4CCN(C(=O)c5ccco5)CC4)n3c2cc1C	0	0	0	0	0	0	-
CN(C)c1ccc(NC(=O)CSc2nc(N)c(C(=O)Nc3ccc(N(C)C)cc3)s2)cc1	0	0	0	0	25.4	0	0
O=C(N=Nc1c(O)[nH]c2ccccc12)c1cc(-c2cccs2)[nH]n1	0	0	0	0	30	0	32
CCNc1nc(-c2sc(NC(=O)C(C)(C)C)nc2C)c(-n2cc(-c3ccccc3)nn2)s1	0	-	0	0	32	-	0
COc1ccc(S(=O)(=O)NCc2cccnc2)cc1NC(=O)c1ccc(Cl)cc1	0	0	0	0	25.0	0	0
CN1CCC(NC(=O)Nc2ccc(Br)cc2)CC1	0	0	0	0	0	0	-
COc1cc(/C=N/Nc2ccc(C(F)(F)F)cn2)ccc1O	0	0	0	0	28.6	0	0
Cc1ccc(S(=O)(=O)Nc2ccc(NC(=O)Nc3cccc(C(F)(F)F)c3)cc2)cc1	0	0	0	0	29.7	0	29.5
CCOC(=O)Cc1cc(=O)c2cc(C)ccc2[nH]1	0	0	0	0	39	0	0
COc1ccc(-c2nc(CS(=O)(=O)CC(=O)Nc3cccc(C(C)=O)c3)c(C)o2)cc1	0	0	0	0	27	0	0
CCCCOc1ccc(CSC(=N)N)cc1Cl	0	0	0	0	0	0	-
Cc1ccc(/C=N/N2C(=S)SC(C)(C)C2N(O)C(=O)Nc2ccc([N+](=O)[O-])cc2)cc1 (stereo not given)	0	0	0	0	0	0	-
CCc1ccc(C(=O)NC(=S)Nc2ccc(N3CCOCC3)cc2)cc1	0	0	0	0	0	0	-
N#Cc1cc(F)cc(OCCCN2CCC(C(O)(c3ccccc3)c3ccccc3)CC2)c1	0	-	0	0	0	-	-
O=C(NCc1cccnc1)c1cc(C2CCCCN2C(=O)OCCF)on1 (stereo not given)	0	-	0	0	0	-	-
Cc1ccc(C2C(C#N)=C(N)Oc3cc4c(cc32)OCO4)cc1 (stereo not given)	0	0	0	0	25.4	0	0
COc1cc(C(=O)Nc2ccc3nc(N4CCN(C)CC4)cc(C)c3c2)cc(OC)c1OC	0	0	0	0	29	0	25
COc1ccc(N/N=C(/C#N)S(=O)(=O)c2nsc(C)c2C#N)cc1	0	0	0	0	28.0	0	0
O=C(/C=C/c1ccc(Cl)cc1)NC(=S)Nc1ccc(NC(=O)c2ccco2)cc1	0	0	0	0	86.2	0	110.0
O=P(OC1CCS(=O)(=O)C1)(c1ccccc1)c1ccccc1 (stereo not given)	0	0	0	0	27	0	0
COc1ccc(O)c(C(=O)CC(=O)c2ccccc2C)c1	0	0	0	0	0	0	-
CCn1c(SCC(=O)Nc2sc3c(c2C#N)CCCC3)nnc1-c1ccco1	0	0	0	0	0	0	-
COc1cccc2sc3ccc(NCCC4CCCN4C)cc3c(=O)c12 (stereo not given)	0	0	0	0	0	0	-
SMILES	ASAP1 GAP inh	core dimer inh	NPR2 activator	NPR1 activator	ARFGAP1 inh	CTSL1 counter	ARFGAP1 confirm
COc1ccc2cc(C(=O)/C=C/c3cc(OC)c(O)c(OC)c3)ccc2c1	0	0	0	0	25.6	0	0
CC(C)(C)OC(=O)N1CCCN(C(=O)Nc2cccc(Cl)c2)CC1	0	0	0	0	0	0	-
O=c1cc(-c2ccccc2Cl)oc2cc(O)cc(O)c12	0	0	0	0	0	0	-
CCOc1ccc(C(=O)N(CN2CCCC2=O)c2cccc(Cl)c2)cc1	0	0	0	0	37.5	0	0
CCCC1(c2ccccc2)NC(=O)N(CCN2C(=O)c3ccccc3C2=O)C1=O (stereo not given)	-	0	-	-	-	0	-
CCN(CC)S(=O)(=O)c1ccc(OC)c(NC(=O)c2cccc([N+](=O)[O-])c2C)c1	0	0	0	0	0	0	-
Oc1oc(-c2ccccc2)nc1C=Nc1ccccc1	0	0	0	0	0	0	-
Cc1cnc2nc(-c3ccccc3)ccc2c1	0	-	0	0	26	-	0
CCCN1Cc2cccc(C(=O)NCc3ccc4c(c3)OCO4)c2C1=O	0	0	0	0	0	0	-
C=CCNc1nc(NCCOc2ccccc2Cl)c2sc(-c3ccccc3)cc2n1	0	-	0	0	0	-	-
CC1Cc2ccccc2N1C(=O)CN1CCC(n2nnc3cc(C(F)(F)F)ccc32)CC1 (stereo not given)	0	0	0	0	28	0	0
COc1ccc(-n2c(=O)c3c4c(sc3n(CC(=O)Nc3cc(C)[nH]n3)c2=O)CCCC4)c(OC)c1	0	0	0	0	33.3	0	32.6
O=C(Cn1c2ccc(F)cc2c2nc3n(c(=O)c21)CCS3)Nc1ccc(Cl)cc1F	0	0	0	0	41.6	0	56.8
O=C(Cc1c[nH]c2ccccc12)Nc1ccc(Nc2cccnc2)c(-c2ccc(OC(F)(F)F)cc2)c1	0	-	0	0	26.5	-	0
Cc1ccnc(NS(=O)(=O)c2cccs2)c1	0	0	0	0	0	0	-
CCc1nc(SCC(=O)NC2CCCC2)c2c(=O)n(C)c(=O)n(C)c2n1	0	0	0	0	0	0	-
COc1cccc(-c2nc(CS(=O)(=O)CC(=O)Nc3cccc(C(C)=O)c3)c(C)o2)c1	0	0	0	0	0	0	-
C=CCNc1nc(NCc2ccc(N(C)C)cc2)c2sc(-c3ccccc3)cc2n1	0	-	0	0	46	-	0
N/C(=N\OC(=O)COc1ccc2ccccc2c1Br)c1ccccn1	0	0	0	0	0	0	-
COc1ccc(C(=O)CCS(=O)(=O)c2ccc(C)cc2)cc1	0	0	0	0	0	0	-
Cc1nn(C)c(C)c1NC(=O)Nc1cccc(C(F)(F)F)c1	0	0	0	0	0	0	-
CC1CN(Cc2ccccc2)c2nc3c(c(=O)n(CC(=O)O)c(=O)n3C)n2C1 (stereo not given)	0	0	0	0	0	0	-
